Results published in ChEMBL document CHEMBL1240382, “Elucidation of the pharmacokinetic/pharmacodynamic determinant of colistin activity against Pseudomonas aeruginosa in murine thigh and lung infection models” (Antimicrob Agents Chemother, 2010).

Assays:
Format in all cases: ADME, organism-based
Conditions in all cases: in vivo
[1] = system: Mus musculus; test: Cmax in Pseudomonas aeruginosa infected neutropenic Swiss mouse at 5 mg/kg, sc; parameters: dose 5 mg/kg, route subcutaneous
Method in brief: (§1)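 Single s.c. colistin (sulfate) dose (5, 10, 20 or 40 mg/kg) in neutropenic thigh-infected mice; central-vein blood at 6–8 times over 10 h, 4 mice per time; plasma colistin by HPLC (0.10–4.00 mg/liter calibration). Unbound levels from concentration-dependent fu (equilibrium dialysis, pH 7.4 phosphate buffer, 21 h, 37°C); parameters by noncompartmental analysis.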

[2] = system: Mus musculus; test: Cmax in Pseudomonas aeruginosa infected neutropenic Swiss mouse at 10 mg/kg, sc; parameters: dose 10 mg/kg, route subcutaneous; method in brief: as §1
[3] = system: Mus musculus; test: Cmax in Pseudomonas aeruginosa infected neutropenic Swiss mouse at 20 mg/kg, sc; parameters: dose 20 mg/kg, route subcutaneous; method in brief: as §1
[4] = system: Mus musculus; test: Cmax in Pseudomonas aeruginosa infected neutropenic Swiss mouse at 40 mg/kg, sc; parameters: dose 40 mg/kg, route subcutaneous; method in brief: as §1
[5] = system: Mus musculus; test: Tmax in Pseudomonas aeruginosa infected neutropenic Swiss mouse at 5 mg/kg, sc; parameters: dose 5 mg/kg, route subcutaneous; method in brief: as §1
[6] = system: Mus musculus; test: Tmax in Pseudomonas aeruginosa infected neutropenic Swiss mouse at 10 mg/kg, sc; parameters: dose 10 mg/kg, route subcutaneous; method in brief: as §1
[7] = system: Mus musculus; test: Tmax in Pseudomonas aeruginosa infected neutropenic Swiss mouse at 20 mg/kg, sc; parameters: dose 20 mg/kg, route subcutaneous; method in brief: as §1
[8] = system: Mus musculus; test: Tmax in Pseudomonas aeruginosa infected neutropenic Swiss mouse at 40 mg/kg, sc; parameters: dose 40 mg/kg, route subcutaneous; method in brief: as §1
[9] = system: Mus musculus; test: Apparent volume of distribution to bioavailability in Pseudomonas aeruginosa infected neutropenic Swiss mouse at 5 mg/kg, sc; method in brief: as §1
[10] = system: Mus musculus; test: Apparent volume of distribution to bioavailability in Pseudomonas aeruginosa infected neutropenic Swiss mouse at 10 mg/kg, sc; method in brief: as §1
[11] = system: Mus musculus; test: Apparent volume of distribution to bioavailability in Pseudomonas aeruginosa infected neutropenic Swiss mouse at 20 mg/kg, sc; method in brief: as §1
[12] = system: Mus musculus; test: Apparent volume of distribution to bioavailability in Pseudomonas aeruginosa infected neutropenic Swiss mouse at 40 mg/kg, sc; method in brief: as §1
[13] = system: Mus musculus; test: Half life in Pseudomonas aeruginosa infected neutropenic Swiss mouse at 5 mg/kg, sc; parameters: dose 5 mg/kg, route subcutaneous; method in brief: as §1
[14] = system: Mus musculus; test: Half life in Pseudomonas aeruginosa infected neutropenic Swiss mouse at 10 mg/kg, sc; parameters: dose 10 mg/kg, route subcutaneous; method in brief: as §1
[15] = system: Mus musculus; test: Half life in Pseudomonas aeruginosa infected neutropenic Swiss mouse at 20 mg/kg, sc; parameters: dose 20 mg/kg, route subcutaneous; method in brief: as §1
[16] = system: Mus musculus; test: Half life in Pseudomonas aeruginosa infected neutropenic Swiss mouse at 40 mg/kg, sc; parameters: dose 40 mg/kg, route subcutaneous; method in brief: as §1

- Cmax [1]: 310 ng/mL
- Cmax [2]: 1440 ng/mL
- Cmax [3]: 3290 ng/mL
- Cmax [4]: 8890 ng/mL
- Tmax [5]: 1 h
- Tmax [6]: 0.5 h
- Tmax [7]: 2 h
- Tmax [8]: 2 h
- Vc/F [9]: 10.1 L/kg
- Vc/F [10]: 4.63 L/kg
- Vc/F [11]: 4.88 L/kg
- Vc/F [12]: 3.27 L/kg
- t1/2 [13]: 0.298 h
- t1/2 [14]: 1.14 h
- t1/2 [15]: 1.34 h
- t1/2 [16]: 1.39 h
Sequence: COLISTIMETHATE SODIUM
